Shown are actives, neighbours in structure and some others; about 2% of the full set was active somewhere.
CHRM1 antagonist: antagonists of human M1 muscarinic receptor | P11229 | CHO-K1 hM1, Fluo-8 calcium fluorescence, ACh EC80 antagonist | inhibition, % at 3 µM | actives 1.3% (n = 360,000) | AID 588852;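 active means percent inhibition above its own plate's cutoff, namely the mean of that plate's compound wells plus 3 SD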;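 further: peak over basal fluorescence ratio during 140 s after agonist addition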
Target sequence (P11229 whole entry, looked up): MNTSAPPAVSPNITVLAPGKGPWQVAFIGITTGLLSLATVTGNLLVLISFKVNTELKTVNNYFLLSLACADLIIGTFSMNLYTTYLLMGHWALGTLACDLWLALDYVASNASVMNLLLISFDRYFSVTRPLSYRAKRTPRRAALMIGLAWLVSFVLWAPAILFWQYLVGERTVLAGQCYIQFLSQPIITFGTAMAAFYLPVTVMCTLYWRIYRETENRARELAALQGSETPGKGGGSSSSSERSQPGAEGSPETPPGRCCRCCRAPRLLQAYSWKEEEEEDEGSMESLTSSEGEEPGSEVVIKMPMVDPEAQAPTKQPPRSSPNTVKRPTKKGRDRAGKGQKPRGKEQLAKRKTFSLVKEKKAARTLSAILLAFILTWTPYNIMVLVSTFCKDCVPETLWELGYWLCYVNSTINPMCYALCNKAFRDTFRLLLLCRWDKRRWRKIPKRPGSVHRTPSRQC
CHRM5 PAM: CHRM5 positive allosteric modulation; CHO-K1 hM5, Fluo-8 calcium, ACh EC20 PAM; 0% = ACh EC20, 100% = ACh EC100; activation, % at 3 µM; actives 0.3% (n = 360,000);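 active means activation above the run cutoff, the mean activation of all test compounds plus 3 SD, cut at about 18% in these data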
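Assay system: CHO-K1 hM5 cells. Also added: acetylcholine at EC20 concentration, added after compound. Dosing: 3 µM, single dose. Times: compound preincubation 140 s before EC20 acetylcholine addition. Signal: Fluo-8 calcium fluorescence. Measure: % activation relative to EC20 and EC100 ACh responses. Repeats: singlicate, one well per test compound.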
M1 ag: activates human CHRM1 receptor | P11229 | CHO-K1 hM1, Fluo-8 calcium fluorescence, agonist mode; 0% DMSO, 100% acetylcholine EC100 | activation, % at 3 µM | actives 0.33% (n = 360,000) | AID 588814;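 active means activation above the run's mean compound activation plus 3 SD, cut at about 16% in these data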;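 further: peak over basal fluorescence ratio within a 140 s kinetic read after compound addition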
M1 PAM: potentiates human M1 receptor response to acetylcholine. P11229. activation, % at 3 µM. AID 588819. actives 0.088% (n = 360,000). CHO-K1 hM1, Fluo-8 calcium fluorescence, ACh EC20; 0% = ACh EC20, 100% = maximal ACh; in the data active means activation above about 19%, passing the limit was not always enough
CHRM5 agonist: agonists of human muscarinic M5 receptor (CHRM5) | P08912 | AID 624037 | actives 0.19% (n = 360,000) | CHO-K1 hM5 cells, Fluo-8 calcium fluorescence; 0% DMSO wells, 100% maximal acetylcholine response | activation, % at 3 µM;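 active means activation above the run's mean over test compounds plus 3 SD, cut at about 23% in these data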;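 further: signal is peak over basal fluorescence ratio across the kinetic read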
CHRM5 antagonist: CHRM5 antagonism in calcium assay; actives 0.59% (n = 360,000); inhibition, % at 3 µM; CHO-hM5 cells, Fluo-8 calcium fluorescence, ACh EC80;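 active means inhibition above a per-plate cutoff, the mean of that plate's test compounds plus 3 SD, cut at about 27% in these data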
Numbers stand for hits; i = inactive; nt = not tested or not shown; ! = not active in a repeat.

SMILES	CHRM1 antagonist	CHRM5 PAM	M1 ag	M1 PAM	CHRM5 agonist	CHRM5 antagonist
COc1cccc(-c2cnc(C(O)c3c(C)cccc3C)[nH]2)c1 (stereo not given)	i	i	i	i	i	i
CCN1CCN(c2ccc(NC(=O)CCc3c(C)nc4c(-c5ccc(F)cc5)c(C)nn4c3C)cc2)CC1	34	i	i	i	i	i
CC(Cl)=CCn1c(NCCc2ccccc2)nc2c1c(=O)n(C)c(=O)n2C	i	i	i	i	i	i
N#Cc1ccccc1S(=O)(=O)N1CCN(Cc2cc3c(cc2Br)OCCO3)CC1	i	i	i	i	i	i
Cc1ccc(S(=O)(=O)n2c(N)nc3ccccc32)cc1	98.0	i	i	i	i	76.0
Cc1ccc(-n2c(C)cc(/C=C3\NC(=O)NC3=O)c2C)c(C)c1	31.6	i	i	i	i	i
CCCCCCCCCCOC(=O)Cn1c(COc2cccc(C)c2)[n+](C)c2ccccc21	36	i	i	i	i	i
CCN1CCN(CCn2c(=S)[nH]c3ccccc3c2=O)CC1	86	i	i	i	i	73
CCCOC(=O)c1ccc(Oc2coc3c(CN(CC)CC)c(O)ccc3c2=O)cc1	89.1	i	i	i	i	i
CC(C)Nc1nc(-c2ccccc2CO)c2sccc2n1	i	i	i	i	i	i
Cc1ccc(S(=O)(=O)NC(=O)C2(C)CCN2C(=O)C2CCCCC2)cc1 (stereo not given)	i	i	i	i	i	i
C=CCn1c(SCC(=O)Nc2cccnc2Cl)nnc1-c1ccc(Cl)cc1	i	25.5	i	i	i	27.6
COCc1ccc(C(=O)N(C)CC2CCCN(CCc3ccccc3F)C2)o1 (stereo not given)	48.4	i	i	i	i	i
COc1ccc(CNC(=O)COC(=O)CCN2C(=O)C3CC=CCC3C2=O)cc1OC (stereo not given)	i	i	i	i	i	i
CC(=O)NC(C)(c1ccccc1)c1nc(-c2cccc3cccnc23)cs1 (stereo not given)	i	i	i	i	i	i
CCOC(=O)N1CCN(C(=O)c2ccc3c(c2)NC(=O)C(N2CCOCC2)S3)CC1 (stereo not given)	i	19.0	i	i	i	i
COc1ccc(NC(=O)C2Cc3c(-c4ccc5c(c4)OCO5)ccnc3O2)cc1OC (stereo not given)	32.6	i	i	i	i	i
COc1ccc(C(O)c2nc(/C=C/c3ccc(C(F)(F)F)cc3)cs2)cc1 (stereo not given)	i	i	i	i	i	i
COc1ccc(Cc2c(-c3cccc(Cl)c3)nc3c(C)cc(Br)cn23)c(C)c1	i	i	i	i	i	i
COc1ccc(CC(=O)NCC2CCCN(Cc3ccc(OC(F)(F)F)cc3)C2)cc1 (stereo not given)	i	i	i	i	i	i
Cc1c(CC(=O)N[C@@H](C)C(=O)O)c(=O)oc2c(C)c3occ(-c4ccccc4)c3cc12	i	i	i	31	i	i
Cc1noc(C)c1C(=O)N1CCC1(C)C(=O)NS(=O)(=O)c1ccccc1C(F)(F)F (stereo not given)	i	i	i	i	i	i
COc1ccccc1Nc1nc(N)nc(CN2CCN(Cc3ccc4c(c3)OCO4)CC2)n1	i	i	i	i	i	i
Cc1ccc(C(=O)/C=C/Nc2cccc(O)c2)cc1	i	35	i	i	i	i
CCOC(=O)C1CCN(S(=O)(=O)c2ccc3c(c2)CCN3C(C)=O)CC1	i	i	i	i	i	31.8
SMILES	CHRM1 antagonist	CHRM5 PAM	M1 ag	M1 PAM	CHRM5 agonist	CHRM5 antagonist
CCOc1ccccc1-c1ccc2nccn2c1	61.3	i	i	i	i	i
CCCCCCCCCCOC(=O)Cn1c(COc2ccc(OC)cc2)[n+](C)c2ccccc21	41!	i	i	i	i	28!
CCc1ccc(OC(C)C(=O)Nc2ccc(S(=O)(=O)Nc3nccs3)cc2)cc1 (stereo not given)	i	i	16.8	i	i	i
Clc1ccc(SCCOCCN2CCOCC2)cc1	i	i	i	i	i	i
CC(=O)c1cc(Cl)ccc1OCc1cccc(S(=O)(=O)N2CCOCC2)c1	31	i	i	i	i	i
Cc1ccc(-n2c(-c3ccc(Br)cc3)c[n+]3c2CCc2ccc4cccnc4c2-3)cc1	90.9	i	i	i	i	35.7
O=C(c1ccccc1)c1ccc(OCCCN2CCCC2)cc1	i	i	i	i	i	i
CCOC(=O)C1CCN(Cc2cccc(Oc3ccc(Cl)cc3)c2)CC1	28	i	i	i	i	i
O=C(NCC1CCN(Cc2ccc(F)cc2)CC1)C1CCCN(c2ncnc3c2nc2n3CCCCC2)C1 (stereo not given)	70	i	i	i	i	i
CCN(CC)c1ccc2c(Cl)c(Br)c(=O)oc2c1	78	i	49	i	28	70
OCC1(Cc2ccccc2)CCN(C2CCN(c3ccccc3F)CC2)CC1	34.5	i	i	i	i	i
CCOC(=O)C1=CCC(c2cccc3ccccc23)N(S(=O)(=O)c2ccc(C)cc2)C1 (stereo not given)	i	i	i	i	i	i
O=C1CCN2C=Nc3cccc4ccc1c2c34	i	i	24.6	i	i	i
Cc1csc(-c2nc3ccccc3n2C(C)c2nc3ccccc3[nH]2)c1 (stereo not given)	nt	i	nt	nt	i	i
COC(=O)C1C2C=CC3(CN(Cc4cccs4)C(=O)C13)O2 (stereo not given)	i	20.8	i	i	i	i
CN(C)CCCN1C(=O)c2cccc3c(Br)ccc(c23)C1=O	i	i	i	i	i	i
O=C1c2ccccc2C(=O)N1C/C=C/c1ccccc1	i	i	i	i	i	i
Cc1ccc(S(=O)(=O)Oc2cccc([N+](=O)[O-])c2)cc1	i	i	i	i	i	i
CCOC(=O)N(C)c1c(CC)nc2c(OCc3ccc(Cl)cc3Cl)cccn12	i	i	i	i	i	i
CCCCn1c(N)c(N(CC)C(=O)c2cccc(F)c2)c(=O)[nH]c1=O	i	i	i	i	i	i
NS(=O)(=O)c1ccc(CCNC(=O)c2ccc(C#CC3(O)CCCCC3)cc2)cc1	38	i	i	i	i	i
CCCC(=O)N1CCN(c2ccc(NC(=O)c3cc4ccccc4o3)cc2Cl)CC1	55	i	i	i	i	i
CCCCNC(=O)C1(C)CCC(=O)N1CCOc1ccccc1 (stereo not given)	i	i	i	i	i	i
COc1ccc(S(=O)(=O)Nc2ccc3c(c2)OCO3)cc1OC	i	i	i	i	i	i
Cc1cccc(OCCCn2c(=O)sc3ccccc32)c1	i	i	i	i	i	i
COCCN(CC1CCCN(C2Cc3ccccc3C2)C1)C(=O)CCC(N)=O (stereo not given)	47	i	i	i	i	i
CCOC(=O)C1CCCN(S(=O)(=O)c2ccc(S(=O)(=O)N(CC)CC)cc2)C1 (stereo not given)	i	i	i	i	i	33
COc1ccc2c(c1)-c1c(sn(-c3ccc(OC)c(OC)c3)c1=S)C(C)(C)N2	27	i	i	i	i	i
